# Test results from ChEMBL document CHEMBL3232808, “Synthesis, biological evaluation, and structure-activity relationships of potent noncovalent and nonpeptidic cruzain inhibitors as anti-Trypanosoma cruzi agents” (J Med Chem, 2014).
# Assays:
# [1] = target: Cruzipain (Trypanosoma cruzi) (UniProt P25779); assay: Inhibition of Trypanosoma cruzi cruzaine expressed in Escherichia coli SG13009 using Z-FR-AMC as substrate at 100 uM after 5 mins
# Trypanosoma cruzi [2] = assay: Antitrypanosomal activity against amastigote stage of lacZ expressing Trypanosoma cruzi Tulahuen after 72 hrs; assay type: functional, organism-based
# Summary of the method: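 Human fibroblasts seeded 2×10^3/well in RPMI 1640 without phenol red, overnight; β-galactosidase-expressing trypomastigotes added 1.0×10^4/well. After 24 h, compounds (DMSO stocks diluted in medium) added in serial dilutions 300 to 0.4 μM, triplicate; 72 h incubation. CPRG with Nonidet P-40 (0.1% final) added, absorbance 570 nm; IC50 from curve fitting; benznidazole positive, untreated negative controls; ≥3 experiments.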
# Cruzipain [3] = target: T1, Cruzipain (Trypanosoma cruzi, UniProt P25779); assay: Inhibition of Trypanosoma cruzi cruzaine expressed in Escherichia coli SG13009 using Z-FR-AMC as substrate after 5 mins
# Mus musculus [4] = assay: Acute toxicity in BALB/c mouse at 20, 30, 50 and 50 mg/kg, ip administered at 0, 2, 4, 6 hrs respectively and measured after last dose; assay type: organism-based; parameters: dose 50 mg/kg, route intraperitoneal; conditions: in vivo
# Summary of the method: (§1)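 One female BALB/c mouse (18–20 g) per compound. Stock diluted to 5 mg/mL in sterile distilled water, given ip as cumulative doses over 6 h (20, 30, 50, 50 mg/kg at 0, 2, 4, 6 h; total 150 mg/kg). Mice observed 48 h for acute toxicity signs (chill, thirst) or death, then euthanized.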
# Mus musculus [5] = assay: Acute toxicity in BALB/c mouse at 20, 30, 50 and 50 mg/kg, ip administered at 0, 2, 4, 6 hrs respectively and measured after 24 hrs post last dose; assay type: organism-based; parameters: dose 50 mg/kg, route intraperitoneal; conditions: in vivo
# Mus musculus [6] = assay: Acute toxicity in BALB/c mouse assessed as mortality incidence at 20, 30, 50 and 50 mg/kg, ip administered at 0, 2, 4, 6 hrs respectively and measured after 48 hrs post last dose; assay type: organism-based; parameters: dose 50 mg/kg, route intraperitoneal; conditions: in vivo; summary of the method: as §1
# Trypanosoma cruzi [7] = assay: Ratio of benznidazole IC50 to compound IC50 for amastigote stage of lacZ expressing Trypanosoma cruzi Tulahuen; assay type: functional
# Summary of the method: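 Human fibroblasts (2×10^3/well) were seeded overnight in phenol-red-free RPMI 1640, then infected with β-galactosidase-expressing Tulahuen trypomastigotes (1.0×10^4/well). After 24 h, compounds (DMSO stocks) were added as serial dilutions from 300 to 0.4 μM, each in triplicate. After 72 h, CPRG with 0.1% Nonidet P-40 was added and A570 read. Benznidazole was run alongside as standard. IC50s are means of ≥3 experiments.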
# Cruzipain [8] = target: T1, Cruzipain; assay: Competitive inhibition of Trypanosoma cruzi cruzaine expressed in Escherichia coli SG13009 using Z-FR-AMC as substrate by Lineweaver-Burk plot analysis
# Summary of the method: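 Mechanism study: eight Z-FR-AMC concentrations crossed with four inhibitor concentrations, each in triplicate, with 1.5 nM cruzain in 0.1 M sodium acetate pH 5.5, 5 mM DTT, 0.01% Triton X-100; 5 min initial rates; kinetic parameters obtained with an enzyme kinetics module.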
# Cruzipain (Trypanosoma cruzi), sequence (P25779 123-467 limits assumed): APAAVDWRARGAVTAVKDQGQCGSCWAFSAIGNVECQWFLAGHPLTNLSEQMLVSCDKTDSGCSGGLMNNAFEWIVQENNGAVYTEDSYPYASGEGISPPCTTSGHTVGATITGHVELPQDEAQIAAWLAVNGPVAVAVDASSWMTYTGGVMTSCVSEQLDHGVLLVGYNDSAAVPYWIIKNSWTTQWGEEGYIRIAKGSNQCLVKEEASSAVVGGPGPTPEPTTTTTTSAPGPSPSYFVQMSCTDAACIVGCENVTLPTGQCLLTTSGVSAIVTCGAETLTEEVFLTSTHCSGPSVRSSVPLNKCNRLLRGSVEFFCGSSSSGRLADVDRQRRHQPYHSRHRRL
# T1 sequence (P25779 whole entry): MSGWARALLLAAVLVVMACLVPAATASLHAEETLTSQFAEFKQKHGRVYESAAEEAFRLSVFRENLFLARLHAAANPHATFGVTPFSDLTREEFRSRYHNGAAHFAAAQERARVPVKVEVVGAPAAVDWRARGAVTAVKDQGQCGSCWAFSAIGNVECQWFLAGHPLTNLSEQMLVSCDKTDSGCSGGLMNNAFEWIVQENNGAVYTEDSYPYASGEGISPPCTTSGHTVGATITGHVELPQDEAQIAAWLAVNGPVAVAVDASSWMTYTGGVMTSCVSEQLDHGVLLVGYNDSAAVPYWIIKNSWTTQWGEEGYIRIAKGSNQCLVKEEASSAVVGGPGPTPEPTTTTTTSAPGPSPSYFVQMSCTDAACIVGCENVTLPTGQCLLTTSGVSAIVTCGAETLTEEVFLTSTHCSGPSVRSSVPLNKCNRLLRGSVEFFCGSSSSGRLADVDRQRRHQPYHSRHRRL
Structure (SMILES),inhibition [1] [%],IC50 (Trypanosoma cruzi [2]) [µM],IC50 (Cruzipain [3]) [µM],also measured
Cc1ccccc1OCC(=O)NCCc1nc2ccccc2o1,33,2.9,–,–
O=C(COc1ccc2ccccc2c1)NCCC(=O)Nc1ccccc1O,14,–,–,–
CC(=O)Nc1ccccc1OCC(=O)NCCc1nc2ccccc2[nH]1,25,–,–,–
O=C(COc1cccc2ccccc12)NCCc1nc2ccccc2[nH]1,84,> 100,5.2,–
Cc1ccccc1OCC(=O)NCCC(=O)Nc1ccccc1,4,–,–,–
O=C(COc1ccc2ccccc2c1O)NCCc1nc2ccccc2[nH]1,51,–,8.2,–
CC(=O)n1c(CCNC(=O)COc2ccccc2[N+](=O)[O-])nc2ccccc21,47,–,–,–
Nc1ccccc1OCC(=O)NCCc1nc2ccccc2[nH]1,43,–,–,–
Cc1ccccc1OCC(=O)NCCc1c[nH]c2ccccc12,5,–,–,–
O=C(COc1cccc(Br)c1)NCCc1nc2ccccc2[nH]1,96,> 100,0.8,Activity (Mus musculus [4]): Toxic; Activity (Mus musculus [5]): Non-toxic; Activity (Mus musculus [6]): Non-toxic
O=C(COc1ccccc1I)NCCc1nc2ccccc2[nH]1,96,> 100,1.6,Activity (Mus musculus [4]): Toxic; Activity (Mus musculus [5]): Non-toxic; Activity (Mus musculus [6]): Toxic
Nc1ccccc1NC(=O)CCNC(=O)COc1ccccc1[N+](=O)[O-],4,–,–,–
O=C(CSc1ccccc1)NCCc1nc2ccccc2[nH]1,66,> 100,38.4,Activity (Mus musculus [4]): Toxic; Activity (Mus musculus [5]): Non-toxic; Activity (Mus musculus [6]): Non-toxic
O=C(COc1ccccc1Br)NCCN1CCCCC1,1,–,–,–
Cc1ccccc1OCC(=O)NCCC(=O)NCc1ccccc1,8,–,–,–
O=C(COc1ccc2ccccc2c1)NCCc1nc2ccccc2[nH]1,90,46.1,3,–
O=C(COc1ccccc1Br)NCCc1nc2ccccc2[nH]1,89,1.6,0.8,Ratio IC50 (Trypanosoma cruzi [7]): 3
O=C(COc1ccccc1Cl)NCCc1nc2ccccc2[nH]1,92,> 100,3,–
O=C(COc1ccccc1[N+](=O)[O-])NCCc1nc2ccccc2[nH]1,93,7.9,13.2,–
O=Cc1c(OCC(=O)NCCc2nc3ccccc3[nH]2)ccc2ccccc12,80,–,13.5,–
O=C(COc1ccc2ccccc2c1Br)NCCc1c[nH]c2ccccc12,2,–,–,–
O=C(Cn1ccnc1[N+](=O)[O-])NCc1ccccc1 [BENZNIDAZOLE],–,4.8,–,–
O=C(COc1ccc2ccccc2c1Br)NCCc1nc2ccccc2[nH]1,92,16.2,0.21,Ki (Cruzipain [8]): 0.082 µM

Structure (SMILES),inhibition [1] [%],IC50 (Trypanosoma cruzi [2]) [µM],IC50 (Cruzipain [3]) [µM],also measured
O=C(COc1ccc2ccccc2c1)NCCc1nc2ccccc2o1,22,–,–,–
Cc1cc(C)c(C#N)c(SCCNC(=O)COc2ccccc2C)n1,13,–,–,–
Cc1ccccc1OCC(=O)NCCc1nc2ccccc2[nH]1,88,2.8,4.1,Activity (Mus musculus [4]): Toxic; Activity (Mus musculus [5]): Non-toxic; Activity (Mus musculus [6]): Non-toxic
O=C(CCOc1ccccc1)NCCc1nc2ccccc2[nH]1,25,–,–,–
COc1ccc2[nH]c(CCNC(=O)COc3ccc4ccccc4c3Br)nc2c1,93,–,0.54,–
Cc1ccc2[nH]c(CCNC(=O)COc3ccc4ccccc4c3Br)nc2c1,97,–,0.62,–
O=C(COc1ccc2ccccc2c1CO)NCCc1nc2ccccc2[nH]1,80,–,12.7,–
O=C(COc1ccccc1F)NCCc1nc2ccccc2[nH]1,92,> 100,5.3,Activity (Mus musculus [4]): Toxic; Activity (Mus musculus [5]): Non-toxic; Activity (Mus musculus [6]): Non-toxic
Cc1ccccc1OCC(=O)NCCN1CCCCC1,3,–,–,–
CC(=O)n1c(CCNC(=O)COc2ccc(Br)cc2)nc2ccccc21,84,5.3,9.9,–
Cc1ccccc1OCCNCCc1nc2ccccc2[nH]1,8,–,–,–
O=C(COc1ccc2ccccc2c1Br)NCCc1nc2cc(Cl)ccc2[nH]1,90,–,0.6,–
O=C(COc1ccc(Br)cc1)NCCc1nc2ccccc2[nH]1,96,6.7,2.7,Activity (Mus musculus [4]): Toxic; Activity (Mus musculus [5]): Non-toxic; Activity (Mus musculus [6]): Non-toxic
Cc1ccccc1OCC(=O)NCCC(=O)O,8,–,–,–
O=C(COc1ccccc1Cl)NCCc1cnc[nH]1,14,–,–,–
O=C(CCc1ccccc1Br)NCCc1nc2ccccc2[nH]1,51,34.6,77.5,–
N#Cc1ccccc1OCC(=O)NCCc1nc2ccccc2[nH]1,81,6.5,65.1,Activity (Mus musculus [4]): Toxic; Activity (Mus musculus [5]): Non-toxic; Activity (Mus musculus [6]): Non-toxic
Cc1ccccc1OCC(=O)NCCC(=O)Nc1ccccc1O,2,–,–,–
O=C(COc1ccccc1)NCCc1nc2ccccc2[nH]1,88,–,–,–
O=C(COc1ccc2ccccc2c1)NCCc1cnc[nH]1,7,–,–,–
O=C(CCc1ccccc1Br)NCCN1CCCCC1,7,–,–,–
C=CCCn1c(CCNC(=O)COc2ccccc2Cl)nc2ccccc21,89,11.1,23.9,–
